The values that follow come from ChEMBL document CHEMBL5696442, “Discovery of type II inhibitors of TGFβ-activated kinase 1 (TAK1) and mitogen-activated protein kinase kinase kinase kinase 2 (MAP4K2)” (J Med Chem, 2015).

Test [1] concerns the target Cyclin-dependent kinase 18 (Homo sapiens) (UniProt Q07002). The test is described as follows: Inhibition of PCTAIRE3 Lys1 labeling site harbouringSKLTENLVALKEIR in human A-375 cells at 0.5 uM by KiNativ Profiling analysis relative to control. Type of test: cell-based. In a few lines:
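Live A375 melanoma cells were treated with compound at 5 or 0.5 μM, then lysed. Lysates were labeled with a lysine-reactive ATP or ADP-biotin probe. Read-out was the compound's protection of kinase labeling sites from probe labeling (KiNativ).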

The target in test [2] is Serine/threonine-protein kinase WNK2 (Homo sapiens) (UniProt Q9Y3S1). The test is described as follows: Inhibition of Wnk2 ATP Loop labeling site in human A-375 cells at 5 uM by KiNativ Profiling analysis relative to control. Format: cell-based.
The target of test [3] is Glycogen synthase kinase-3 alpha (Homo sapiens) (UniProt P49840). The test is described as follows: Inhibition of GSK3A Lys2 labeling site in human A-375 cells at 0.05 uM by KiNativ Profiling analysis relative to control. Type of test: cell-based.
Glycogen synthase kinase-3 alpha (Homo sapiens), sequence (P49840 2-483 limits assumed): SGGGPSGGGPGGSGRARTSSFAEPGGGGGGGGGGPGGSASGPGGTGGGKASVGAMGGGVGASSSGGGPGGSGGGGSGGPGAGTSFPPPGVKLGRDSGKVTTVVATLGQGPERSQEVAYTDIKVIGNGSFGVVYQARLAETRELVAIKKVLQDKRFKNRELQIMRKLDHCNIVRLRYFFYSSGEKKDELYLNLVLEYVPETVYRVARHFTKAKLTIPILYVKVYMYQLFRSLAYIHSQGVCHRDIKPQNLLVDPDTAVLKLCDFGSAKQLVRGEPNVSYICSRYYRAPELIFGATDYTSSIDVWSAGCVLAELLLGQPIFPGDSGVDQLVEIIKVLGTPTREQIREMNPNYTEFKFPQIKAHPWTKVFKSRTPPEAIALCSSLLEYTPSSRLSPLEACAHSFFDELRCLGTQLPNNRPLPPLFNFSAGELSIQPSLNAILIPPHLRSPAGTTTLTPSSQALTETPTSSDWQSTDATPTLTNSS
Test [4] has as its target Interleukin-1 receptor-associated kinase 1 (Homo sapiens) (UniProt P51617). The test is described as follows: Inhibition of IRAK1 Lys2 labeling site in human A-375 cells at 5 uM by KiNativ Profiling analysis relative to control. Type of test: cell-based.
The target of test [5] is T1, Phosphatidylinositol 5-phosphate 4-kinase type-2 gamma (Homo sapiens) (UniProt Q8TBX8).
T1 sequence (whole entry): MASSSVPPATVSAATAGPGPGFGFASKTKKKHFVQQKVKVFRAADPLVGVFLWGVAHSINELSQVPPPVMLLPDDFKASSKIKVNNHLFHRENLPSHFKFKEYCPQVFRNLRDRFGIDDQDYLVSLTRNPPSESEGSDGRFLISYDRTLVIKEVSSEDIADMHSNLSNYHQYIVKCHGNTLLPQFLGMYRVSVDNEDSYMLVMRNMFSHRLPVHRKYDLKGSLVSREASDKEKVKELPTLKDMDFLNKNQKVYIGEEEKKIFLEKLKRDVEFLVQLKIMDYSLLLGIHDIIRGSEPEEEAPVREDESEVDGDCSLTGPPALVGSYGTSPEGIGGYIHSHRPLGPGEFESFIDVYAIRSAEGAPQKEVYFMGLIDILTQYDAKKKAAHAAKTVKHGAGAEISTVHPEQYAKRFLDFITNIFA
The test is described as follows: Inhibition of PIP4K2C ATP labeling site harbouring VKELPTLKDMDFLNK in human A-375 cells at 0.05 uM by KiNativ Profiling analysis relative to control. Type of test: cell-based.

In test [6] the target is T2, Kinase suppressor of Ras 2 (Homo sapiens) (UniProt Q6VAB6).
T2 sequence (whole entry): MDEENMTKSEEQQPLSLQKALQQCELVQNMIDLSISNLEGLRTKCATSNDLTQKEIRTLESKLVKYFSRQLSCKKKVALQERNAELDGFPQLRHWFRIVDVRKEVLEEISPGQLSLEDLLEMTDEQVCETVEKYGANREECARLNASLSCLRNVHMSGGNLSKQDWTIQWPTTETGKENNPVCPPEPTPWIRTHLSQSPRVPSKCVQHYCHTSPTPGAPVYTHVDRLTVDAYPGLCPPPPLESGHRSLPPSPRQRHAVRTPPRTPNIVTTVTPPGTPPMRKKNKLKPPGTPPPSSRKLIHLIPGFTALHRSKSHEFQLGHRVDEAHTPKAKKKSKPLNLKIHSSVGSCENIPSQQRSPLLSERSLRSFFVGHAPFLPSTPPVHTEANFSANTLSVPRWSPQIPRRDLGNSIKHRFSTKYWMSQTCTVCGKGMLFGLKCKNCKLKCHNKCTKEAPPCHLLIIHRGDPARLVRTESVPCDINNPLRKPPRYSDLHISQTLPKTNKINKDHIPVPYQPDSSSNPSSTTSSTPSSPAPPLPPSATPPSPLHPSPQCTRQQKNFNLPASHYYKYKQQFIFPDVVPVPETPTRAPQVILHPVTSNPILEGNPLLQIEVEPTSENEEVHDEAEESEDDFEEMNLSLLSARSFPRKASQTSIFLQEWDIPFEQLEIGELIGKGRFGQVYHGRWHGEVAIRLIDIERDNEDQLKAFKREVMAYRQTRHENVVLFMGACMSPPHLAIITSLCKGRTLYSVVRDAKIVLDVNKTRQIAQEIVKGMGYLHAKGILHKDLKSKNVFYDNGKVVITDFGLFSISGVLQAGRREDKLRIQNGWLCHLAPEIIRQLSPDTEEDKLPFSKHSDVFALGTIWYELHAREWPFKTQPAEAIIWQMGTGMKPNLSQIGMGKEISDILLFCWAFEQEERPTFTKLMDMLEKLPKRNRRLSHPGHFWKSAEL
The test is described as follows: Inhibition of KSR2 ACT labeling site in human A-375 cells at 0.5 uM by KiNativ Profiling analysis relative to control. Format: cell-based.

In test [7] the target is Tyrosine-protein kinase CSK (Homo sapiens, UniProt P41240). The test is described as follows: Inhibition of CSK (unknown origin) ACT labeling site by KiNativ Profiling analysis.
Tyrosine-protein kinase CSK, sequence (P41240 whole entry): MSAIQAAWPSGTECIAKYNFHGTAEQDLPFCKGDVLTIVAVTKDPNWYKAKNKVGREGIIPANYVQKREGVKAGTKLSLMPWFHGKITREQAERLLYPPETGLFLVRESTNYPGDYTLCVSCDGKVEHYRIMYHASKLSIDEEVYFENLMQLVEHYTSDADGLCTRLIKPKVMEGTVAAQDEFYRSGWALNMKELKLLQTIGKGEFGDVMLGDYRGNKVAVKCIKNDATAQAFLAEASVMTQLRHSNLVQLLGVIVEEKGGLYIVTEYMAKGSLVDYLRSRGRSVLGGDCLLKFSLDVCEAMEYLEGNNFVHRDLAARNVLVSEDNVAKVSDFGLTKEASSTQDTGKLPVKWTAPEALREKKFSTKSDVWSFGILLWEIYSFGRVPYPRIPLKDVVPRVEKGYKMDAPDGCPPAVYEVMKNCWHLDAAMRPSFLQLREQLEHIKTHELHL
The target of test [8] is Serine/threonine-protein kinase WNK1 (Homo sapiens) (UniProt Q9H4A3). The test is described as follows: Inhibition of Wnk1 ACT labeling site in human A-375 cells at 0.5 uM by KiNativ Profiling analysis relative to control. Type of test: cell-based.
Test [9] addresses Misshapen-like kinase 1 (Homo sapiens) (UniProt Q8N4C8). The test is described as follows: Inhibition of ZC3/MINK Lys2 labeling site in human A-375 cells at 0.5 uM by KiNativ Profiling analysis relative to control. Format: cell-based.
Test [10] has as its target Serine/threonine-protein kinase Nek7 (Homo sapiens) (UniProt Q8TDX7). The test is described as follows: Inhibition of NEK7 ACT labeling site in human A-375 cells at 0.05 uM by KiNativ Profiling analysis relative to control. Format: cell-based.
The target of test [11] is T3, Mitogen-activated protein kinase 12 (Homo sapiens) (UniProt P53778).
T3 sequence (whole entry): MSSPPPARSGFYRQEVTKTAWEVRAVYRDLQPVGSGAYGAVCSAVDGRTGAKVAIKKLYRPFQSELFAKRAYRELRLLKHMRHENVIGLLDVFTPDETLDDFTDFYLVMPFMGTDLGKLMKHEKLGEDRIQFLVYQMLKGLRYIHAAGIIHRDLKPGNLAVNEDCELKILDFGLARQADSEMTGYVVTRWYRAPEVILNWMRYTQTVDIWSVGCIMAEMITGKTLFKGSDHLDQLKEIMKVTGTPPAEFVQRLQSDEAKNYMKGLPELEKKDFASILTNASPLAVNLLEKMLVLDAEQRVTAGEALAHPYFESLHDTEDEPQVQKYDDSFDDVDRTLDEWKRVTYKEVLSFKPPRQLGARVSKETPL
The test is described as follows: Inhibition of p38 gamma Lys2 labeling site in human A-375 cells at 0.5 uM by KiNativ Profiling analysis relative to control. Format: cell-based.

Test [12] addresses Mitogen-activated protein kinase 14 (Homo sapiens, UniProt Q16539). The test is described as follows: Inhibition of p38 alpha (unknown origin) by KiNativ Profiling analysis.
Test [13] has as its target Proto-oncogene tyrosine-protein kinase Src (Homo sapiens, UniProt P12931). The test is described as follows: Inhibition of SRC Lys1 labeling site in human Huh-7 cell lysate at 1 uM by KiNativ Profiling analysis relative to control. Type of test: subcellular.
In the next test the test system is MEF. The test is described as follows: Inhibition of TGF-beta induced p38 MAPK phosphorylation level in wild type mouse MEF cells incubated for 1 hr followed by TGF-beta stimulation by Western blot analysis. Format: functional, cell-based. Particulars: dose <= 500.0 nM. In general terms: In western blotting, separated proteins are transferred to a membrane and probed.

Molecules are shown by their SMILES.

Interleukin-1 receptor-associated kinase 1 (Homo sapiens), sequence (P51617 whole entry, looked up): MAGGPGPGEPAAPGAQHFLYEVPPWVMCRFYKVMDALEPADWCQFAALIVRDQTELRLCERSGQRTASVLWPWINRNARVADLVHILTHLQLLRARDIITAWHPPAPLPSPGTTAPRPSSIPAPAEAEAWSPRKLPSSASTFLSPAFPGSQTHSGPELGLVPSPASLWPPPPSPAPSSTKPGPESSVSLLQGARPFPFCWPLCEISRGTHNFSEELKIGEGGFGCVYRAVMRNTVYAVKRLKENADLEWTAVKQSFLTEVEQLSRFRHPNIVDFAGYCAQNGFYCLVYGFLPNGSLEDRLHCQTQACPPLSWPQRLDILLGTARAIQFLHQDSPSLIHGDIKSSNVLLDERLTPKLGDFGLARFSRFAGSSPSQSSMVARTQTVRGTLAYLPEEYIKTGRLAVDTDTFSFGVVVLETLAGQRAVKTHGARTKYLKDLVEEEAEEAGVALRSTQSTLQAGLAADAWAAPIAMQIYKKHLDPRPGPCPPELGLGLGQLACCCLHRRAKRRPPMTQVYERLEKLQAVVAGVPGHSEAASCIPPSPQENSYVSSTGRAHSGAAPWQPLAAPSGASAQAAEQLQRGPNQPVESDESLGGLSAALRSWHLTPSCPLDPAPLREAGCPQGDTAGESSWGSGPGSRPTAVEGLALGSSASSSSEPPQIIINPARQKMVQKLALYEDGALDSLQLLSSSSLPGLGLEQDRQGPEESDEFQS
Cyclin-dependent kinase 18 (Homo sapiens), sequence (Q07002 whole entry): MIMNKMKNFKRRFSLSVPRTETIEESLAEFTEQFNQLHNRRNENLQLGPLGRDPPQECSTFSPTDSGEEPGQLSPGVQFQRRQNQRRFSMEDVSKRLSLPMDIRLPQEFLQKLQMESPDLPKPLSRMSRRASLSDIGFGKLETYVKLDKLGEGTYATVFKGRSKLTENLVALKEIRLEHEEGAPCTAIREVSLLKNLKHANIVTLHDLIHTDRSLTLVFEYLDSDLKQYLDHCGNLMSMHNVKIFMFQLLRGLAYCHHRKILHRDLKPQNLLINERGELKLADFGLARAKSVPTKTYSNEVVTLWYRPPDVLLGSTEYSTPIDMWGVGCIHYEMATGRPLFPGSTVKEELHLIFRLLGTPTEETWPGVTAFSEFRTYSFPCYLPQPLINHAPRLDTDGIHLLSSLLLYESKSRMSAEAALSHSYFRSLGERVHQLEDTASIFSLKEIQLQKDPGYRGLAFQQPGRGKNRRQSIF
Misshapen-like kinase 1 (Homo sapiens), sequence (Q8N4C8 whole entry, looked up): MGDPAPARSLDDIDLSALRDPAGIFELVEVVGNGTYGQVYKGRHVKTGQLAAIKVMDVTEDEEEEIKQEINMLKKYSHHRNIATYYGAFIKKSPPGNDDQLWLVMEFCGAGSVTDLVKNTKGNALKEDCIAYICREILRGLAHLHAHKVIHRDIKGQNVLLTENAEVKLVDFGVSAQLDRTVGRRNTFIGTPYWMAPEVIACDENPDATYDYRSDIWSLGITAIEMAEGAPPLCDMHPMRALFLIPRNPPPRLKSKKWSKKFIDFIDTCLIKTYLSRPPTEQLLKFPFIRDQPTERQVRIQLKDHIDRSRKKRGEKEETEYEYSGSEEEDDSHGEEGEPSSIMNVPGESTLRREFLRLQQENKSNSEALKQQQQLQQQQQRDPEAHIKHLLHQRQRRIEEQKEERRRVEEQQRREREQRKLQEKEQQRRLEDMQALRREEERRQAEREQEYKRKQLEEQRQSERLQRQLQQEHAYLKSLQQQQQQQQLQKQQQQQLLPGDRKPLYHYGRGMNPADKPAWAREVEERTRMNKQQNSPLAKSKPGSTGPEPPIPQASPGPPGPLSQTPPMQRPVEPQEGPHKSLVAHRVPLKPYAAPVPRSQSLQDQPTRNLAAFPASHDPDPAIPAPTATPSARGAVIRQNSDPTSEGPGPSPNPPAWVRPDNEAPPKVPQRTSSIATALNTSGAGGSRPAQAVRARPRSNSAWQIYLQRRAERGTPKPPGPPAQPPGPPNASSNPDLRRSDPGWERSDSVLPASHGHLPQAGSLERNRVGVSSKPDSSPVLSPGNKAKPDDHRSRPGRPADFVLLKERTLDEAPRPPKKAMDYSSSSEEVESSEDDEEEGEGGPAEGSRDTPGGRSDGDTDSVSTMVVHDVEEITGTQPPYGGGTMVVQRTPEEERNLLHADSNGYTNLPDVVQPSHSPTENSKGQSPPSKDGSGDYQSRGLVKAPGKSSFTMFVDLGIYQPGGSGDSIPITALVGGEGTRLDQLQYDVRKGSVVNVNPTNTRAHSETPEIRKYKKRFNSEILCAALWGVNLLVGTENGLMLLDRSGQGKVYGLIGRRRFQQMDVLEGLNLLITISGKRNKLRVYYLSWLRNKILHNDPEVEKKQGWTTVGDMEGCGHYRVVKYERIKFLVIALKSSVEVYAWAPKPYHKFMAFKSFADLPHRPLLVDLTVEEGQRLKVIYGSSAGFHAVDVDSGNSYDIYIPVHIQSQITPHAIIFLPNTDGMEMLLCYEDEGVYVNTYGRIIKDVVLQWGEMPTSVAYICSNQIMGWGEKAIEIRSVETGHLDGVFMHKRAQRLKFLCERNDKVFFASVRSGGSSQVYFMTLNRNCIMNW
Mitogen-activated protein kinase 14, sequence (Q16539 whole entry): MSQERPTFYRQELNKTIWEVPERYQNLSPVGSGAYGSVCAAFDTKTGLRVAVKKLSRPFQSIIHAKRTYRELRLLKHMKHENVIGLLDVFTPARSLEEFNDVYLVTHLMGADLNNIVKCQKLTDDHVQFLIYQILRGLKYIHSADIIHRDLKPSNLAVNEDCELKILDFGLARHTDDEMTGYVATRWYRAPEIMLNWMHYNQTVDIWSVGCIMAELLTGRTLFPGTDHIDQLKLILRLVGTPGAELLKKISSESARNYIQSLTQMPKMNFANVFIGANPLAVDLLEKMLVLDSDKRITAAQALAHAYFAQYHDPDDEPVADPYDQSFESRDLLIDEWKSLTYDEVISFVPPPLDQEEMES
Serine/threonine-protein kinase Nek7 (Homo sapiens), sequence (Q8TDX7 whole entry, looked up): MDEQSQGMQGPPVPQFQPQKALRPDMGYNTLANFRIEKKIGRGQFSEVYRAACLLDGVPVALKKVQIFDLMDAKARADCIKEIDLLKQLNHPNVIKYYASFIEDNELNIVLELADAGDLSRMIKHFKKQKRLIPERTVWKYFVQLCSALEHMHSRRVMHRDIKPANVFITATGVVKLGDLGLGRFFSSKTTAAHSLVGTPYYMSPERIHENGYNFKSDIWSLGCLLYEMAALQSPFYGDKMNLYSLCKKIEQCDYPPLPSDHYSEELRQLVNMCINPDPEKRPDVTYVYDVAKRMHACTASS
Proto-oncogene tyrosine-protein kinase Src, sequence (P12931 2-536 limits assumed): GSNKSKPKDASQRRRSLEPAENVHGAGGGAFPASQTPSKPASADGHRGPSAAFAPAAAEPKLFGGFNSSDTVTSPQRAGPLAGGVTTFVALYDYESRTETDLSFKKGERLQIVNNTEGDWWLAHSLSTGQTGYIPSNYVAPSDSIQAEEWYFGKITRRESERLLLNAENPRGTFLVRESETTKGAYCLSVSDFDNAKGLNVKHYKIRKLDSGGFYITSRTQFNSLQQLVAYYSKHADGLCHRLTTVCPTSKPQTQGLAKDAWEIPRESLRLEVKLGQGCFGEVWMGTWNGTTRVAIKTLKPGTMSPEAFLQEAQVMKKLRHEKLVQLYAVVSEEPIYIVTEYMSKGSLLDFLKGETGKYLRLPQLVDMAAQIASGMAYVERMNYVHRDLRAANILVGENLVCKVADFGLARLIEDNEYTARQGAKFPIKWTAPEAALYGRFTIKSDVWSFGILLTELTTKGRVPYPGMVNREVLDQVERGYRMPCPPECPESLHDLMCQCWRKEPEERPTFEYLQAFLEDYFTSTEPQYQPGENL

What is called inhibition is the relative decrease from the control value, in per cent. A word on the IC50: it is the point on the concentration scale where inhibition reaches its midpoint. Low values mean higher potency, high ones lower potency. As for `CCN1CCN(Cc2ccc(NC(=O)c3ccc(C)c(/C=C/c4cnc5[nH]ccc5c4OC)c3)cc2C(F)(F)F)CC1`, the inhibition in [1] was 11.3%; in [2], 13.7%; in test [3], 14.4%; in test [4], 61.1%; in test [5] it was -7.3%; in test [6], 16.8%. Also, the inhibition in test [8] worked out at 6.9%; in test [9] it was 48.1%; in [10] it was 6.8%; in test [11] it was 25.2%. Further, the results for the IC50 in [7] and in [12] were 80.9 nM and 238 nM, respectively.

Consider `CNc1cc(Oc2cc(C(=O)Nc3cc(-n4cnc(C)c4)cc(C(F)(F)F)c3)ccc2C)ncn1`, for which the inhibition in test [13] is -2.8%; with MEF, “Dose-Dependent Effect”.

Turning to `CCN1CCN(Cc2ccc(NC(=O)c3ccc(C)c(Oc4ccnc5[nH]ccc45)c3)cc2C(F)(F)F)CC1`, the inhibition in test [1] is 31.7%; in test [2], 13.1%; in test [3], 0.3%; in [4], 7.4%; in test [5], -1.1%; in test [6] it was 8.5%. Further, the inhibition in test [8] came to 3.9%; in test [9], 70.8%; in test [10] it was 14.2%; in test [11] it was 86.2%. Also, the IC50 in test [7] amounted to 56.4 nM; in test [12], 102 nM.

As for `CNc1cc(Oc2cc(C(=O)Nc3cc(N4CCN(C)CC4)cc(C(F)(F)F)c3)ccc2C)ncn1`, the figures for the inhibition (in test [13]; in the test with MEF) were 18.1% and “Dose-Dependent Effect”, respectively.
